This is an account of results in ChEMBL document CHEMBL1124636, “3,4-Dihydro-2H-1-benzopyran-2-carboxylic acids and related compounds as leukotriene antagonists” (J Med Chem, 1989).

For experiment [1], the system named is Cavia porcellus. The experiment in a line: Inhibition of leukotriene E4 induced bronchoconstriction in anesthetized guinea pigs after aerosol administration as 1% solution. The format is functional.
The test system of experiment [2] is Cysteinyl leukotriene receptor (Cavia porcellus). Kind of experiment: Inhibitory activity to block binding of [3H]leukotriene D4 to LTD4 receptor sites in homogenized guinea pig lung at 10 uM.
For experiment [3], the system named is Cavia porcellus. Kind of experiment: Inhibition of leukotriene E4 induced bronchoconstriction in anesthetized guinea pigs after intravenous administration at a dose of 10 mg/kg. The format is functional.
Experiment [4] is described as follows: Inhibitory activity to inhibit Inophore-induced arachidonic acid metabolism (inhibition of PGE-2 formation) in rat. The format is functional. In a few lines: (§1)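 Rat peritoneal macrophages adhered 90 min at 37 °C, labeled with [14C]arachidonic acid 90 min, washed. Compound 30 min at 37 °C, then A23187 0.5 µM for 20 min. LTB4 and PGE2 in medium by radioimmunoassay.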

The species entered for experiment [5] is Rattus norvegicus. The experiment in a line: Inhibitory activity to inhibit Inophore-induced arachidonic acid metabolism (inhibition of LTB4 formation) in rat; Inactive = no significant inhibition at a concentration of 100 uM. The format is functional, organism-based. In a few lines:
as §1

The Inhibition is the share of the control response that was lost under treatment. Read a high Inhibition as a response far below the control. A word on the inhibition: it is how much of the control response was suppressed. Read a low inhibition as little suppression. The inhibition in vivo is the share of the control response that was lost under treatment. A high value points to a response far below the control. Consider `CCCc1c(OCCCOc2c(C)c(C)c3c(c2C)CCC(C)(C(=O)O)O3)ccc(C(C)=O)c1O` (stereo not given), for which the Inhibition in experiment [1] came out at 53%. Moreover, the inhibition in experiment [2] came out at 88%. In experiment [3], this compound gave an inhibition in vivo at 10 mg/kg of 99%.
What is called IC50 is the concentration needed to halve the response being measured. A higher IC50 goes with lower potency. As to `O=C(O)c1ccc(OCCn2ccnc2)cc1` [DAZOXIBEN], the IC50 in experiment [4] is 10 µM; in experiment [5] it was “Not Active”.
